CaV13 ICDI inh = Disruptors of the CACNA1D IQ motif to Ca2+-dependent inactivation inhibitor domain association, primary screening, Förster resonance energy transfer in intact living … | inhibition, % at 12.3 µM | 340,000 compounds, 0.098% hits | HEK cells, CFP/YFP FRET ICDI-IQ, plate reader, 10 min; percent FRET-ratio fall versus neutral wells;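 active = mean replicate inhibition of at least 30% and at least 1% of replicates passing that level; inconclusive = only one of the two criteria is met; inactive = neither criterion is met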
Runt-SMMHC FRET = inhibitors of RUNX1 Runt–CBFb-SMMHC binding, primary screen, biochemical, FRET, Cerulean-Runt, Venus-CBFb-SMMHC, uHTS | inhibition, % at 20 µM | 220,000 compounds, 0.74% hits | Cerulean-Runt/Venus-CBFb-SMMHC FRET ratio 530/480, 1 h | Runt-related transcription factor 1 (Homo sapiens) + Core-binding factor subunit beta …;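 active = mean inhibition across duplicate retests at 20 µM reaching about 50%, limit read from the data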;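 note: inhibitors lower the FRET ratio by blocking Runt binding to CBFb-SMMHC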
RanGTP-Imp inh = inhibitors of RanGTP-importin-beta interaction, primary screen, biochemical, FRET, CFP-Ran, YFP-importin-beta, homogeneous. Ran GTPase (GTP-bound) - importin-beta complex. cell-free CFP-Ran/YFP-importin-beta FRET ratio. inhibition, % (concentration not given with the values). 300,000 compounds, 1.1% hits. AID 2216, 2009;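 active = more than half of the replicate wells show a fall in the fluorescence ratio signal beyond about 16%, limit read from the data, passing the limit was not always enough; inconclusive = exactly half of the replicate wells pass the set limit; inactive = fewer than half of replicates pass the limit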
LANA-H2A inh = blockers of LANA interaction with H2A/H2B – biochemical, FP readout, HTS, primary screen; Protein LANA1 (Human herpesvirus 8 type P (isolate GK18)), Q9QR71; cell-free LANA-H2A/H2B peptide, fluorescence polarization; inhibition, % (no concentration beside the values); 320,000 compounds, 0.6% hits; in the data active = inhibition mostly above about 10%, no sharp cut-off; inactive = mostly below about 6.7%
HDAC3 inh = HDAC3 deacetylase inhibitors, primary screen, biochemical, fluorescence, cell-free homogeneous; Histone deacetylase 3 (Homo sapiens), O15379; recombinant HDAC3, fluorogenic peptide/trypsin coupled; inhibition, % at 8.3 µM; 320,000 compounds, 0.15% hits; in the data active = inhibition above about 26%, passing the limit was not always enough; inconclusive = no clear call, values can overlap the other calls
Runt-CBFb FRET = inhibitors of RUNX1 Runt–CBFb binding, primary screen, biochemical, FRET, Cerulean-Runt, Venus-CBFb, uHTS; Cerulean-Runt/Venus-CBFb FRET ratio 530/480, 1 h; AID 1496, 2009; Runt-related transcription factor 1 (Homo sapiens) + Core-binding factor subunit beta …; inhibition, % at 20 µM; 220,000 compounds, 0.46% hits;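 active = inhibition over about 50% at 20 µM in the single-dose screen, limit read from the data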
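Measured by: fluorescence energy transfer, 422 nm excitation, 530/480 nm emission; test system: Cerulean-tagged RUNX1 Runt domain (FRET donor) fusion protein; buffer or medium: Tris pH 7.5 buffer with BSA; compound: one dose, 20 µM compound, 1% DMSO; times: two 1 h room-temperature incubations shielded from light; benchmarks: unlabeled CBFb 5 µM, positive control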
Numbers stand for hits. In the library only some 1.9% were active in any assay of this set; here they are far more common.

For Cc1ccccc1C(=O)Nc1ccnn1C1CCN(Cc2cnn(C)c2)CC1 the results were CaV13 ICDI inh inactive, RanGTP-Imp inh inactive, LANA-H2A inh inactive and HDAC3 inh inactive.
`CCCN1CCc2c(sc(NC(=S)NC(=O)c3ccccc3)c2C#N)C1` gave CaV13 ICDI inh inactive, Runt-SMMHC FRET 93, RanGTP-Imp inh 159, LANA-H2A inh inactive, HDAC3 inh inactive and Runt-CBFb FRET inactive.
COC(=O)Cc1cc(=O)n2[nH]c(C)nc2n1 was read as CaV13 ICDI inh inactive, Runt-SMMHC FRET inactive, RanGTP-Imp inh 17.6, LANA-H2A inh inactive, HDAC3 inh inactive and Runt-CBFb FRET inactive.
`CCCC[C@@H]1C=C(C(=O)O)[C@H](c2ccc(Cl)cc2)N1S(=O)(=O)c1ccc(C)cc1` gave CaV13 ICDI inh inactive, LANA-H2A inh 84 and HDAC3 inh inactive.
For O=c1[nH]c(Nc2ccccc2Cl)cc2ccccc12 the results were CaV13 ICDI inh active, RanGTP-Imp inh 39, LANA-H2A inh inactive and HDAC3 inh inactive.
COc1cccc(C=Nc2ccccc2C(=O)Nc2nccs2)c1OC was read as Runt-SMMHC FRET 51.5, RanGTP-Imp inh inactive, LANA-H2A inh inactive, HDAC3 inh inactive and Runt-CBFb FRET inactive.
Screening Cc1nc2ccc(NC(=O)N3CCCCC3)cc2nc1C returned Runt-SMMHC FRET inactive, RanGTP-Imp inh inactive, LANA-H2A inh inactive, HDAC3 inh inactive and Runt-CBFb FRET inactive.
Screening Cc1nc2ccc(C(C(F)(F)F)(C(F)(F)F)C(F)(F)F)cc2[nH]1 returned CaV13 ICDI inh inactive, Runt-SMMHC FRET inactive, RanGTP-Imp inh inactive, LANA-H2A inh inactive, HDAC3 inh 32 and Runt-CBFb FRET inactive.
COc1cccc2c(=O)c3ccoc3n(C)c12 was read as Runt-SMMHC FRET inactive, RanGTP-Imp inh inactive, LANA-H2A inh inactive, HDAC3 inh inactive and Runt-CBFb FRET inactive.
`CCOC(=O)C1CCN(C(=O)Nc2ccc3nc(-c4ccco4)c(-c4ccco4)nc3c2)CC1` gave Runt-SMMHC FRET inactive, RanGTP-Imp inh 75, LANA-H2A inh inactive, HDAC3 inh inactive and Runt-CBFb FRET inactive.
Screening Cc1cccc2cc(C#N)c(NCCNC(=O)NC3CCCCC3)nc12 returned CaV13 ICDI inh inactive, Runt-SMMHC FRET 75, RanGTP-Imp inh inactive, LANA-H2A inh inactive, HDAC3 inh inactive and Runt-CBFb FRET 55.
COc1ccc(Cl)cc1Nc1nc(NCCO)nc(N2CCCC2)n1 was read as Runt-SMMHC FRET inactive, RanGTP-Imp inh inconclusive, LANA-H2A inh inactive, HDAC3 inh inactive and Runt-CBFb FRET inactive.
For Cc1ccc(NC(=O)Nc2ccnc(-c3cccnc3)n2)cc1 the results were CaV13 ICDI inh 42.8, Runt-SMMHC FRET inactive, RanGTP-Imp inh inactive, LANA-H2A inh inactive, HDAC3 inh inactive and Runt-CBFb FRET inactive.
For Cc1cc(C)c2c(=O)n(CC(=O)Nc3ccc(Cl)cc3)sc2n1 the results were CaV13 ICDI inh inactive, Runt-SMMHC FRET inactive, RanGTP-Imp inh inactive, LANA-H2A inh inactive, HDAC3 inh inactive and Runt-CBFb FRET inactive.
For CCOc1ccc(CCNC(=O)COC(=O)c2ccccc2O)cc1OCC the results were CaV13 ICDI inh inactive, Runt-SMMHC FRET inactive, RanGTP-Imp inh inactive, LANA-H2A inh inactive, HDAC3 inh inactive and Runt-CBFb FRET inactive.
`COc1cc(C(=O)NCCNc2nc3c(C)cccc3cc2C#N)cc(OC)c1OC` gave CaV13 ICDI inh inactive.
`CCOC(=O)c1cc2c(=O)n3ccccc3nc2n(C(C)C)c1=NC(=O)c1ccco1` gave CaV13 ICDI inh active, Runt-SMMHC FRET 86.3, RanGTP-Imp inh inactive, LANA-H2A inh inactive, HDAC3 inh inactive and Runt-CBFb FRET inactive.
O=c1[nH]c(SCc2nc3ccccc3c(=O)n2-c2ccccc2C(F)(F)F)nc2ccccc12 was read as CaV13 ICDI inh inactive, Runt-SMMHC FRET inactive, RanGTP-Imp inh inactive, LANA-H2A inh inactive, HDAC3 inh inactive and Runt-CBFb FRET inactive.
CC1(c2ccccc2)NC(=O)N(CC(=O)NNC(=O)c2ccccc2F)C1=O (stereo not given) was read as CaV13 ICDI inh inactive.
Screening Cc1ccccc1N=Cc1c(O)n(-c2nccs2)c(=O)c2ccccc12 returned CaV13 ICDI inh inactive, Runt-SMMHC FRET inactive, RanGTP-Imp inh inconclusive, LANA-H2A inh inactive, HDAC3 inh inactive and Runt-CBFb FRET inactive.
CSc1nc2cc(Oc3cccc(Cl)c3Cl)c(Cl)cc2[nH]1 was read as CaV13 ICDI inh inactive, Runt-SMMHC FRET inactive, RanGTP-Imp inh inactive, LANA-H2A inh inactive, HDAC3 inh 29 and Runt-CBFb FRET inactive.
Screening COc1ccc(C2=NN3C(=O)c4c(ccc(OC)c4OC)C3C2)cc1 (stereo not given) returned CaV13 ICDI inh inactive, Runt-SMMHC FRET inactive, RanGTP-Imp inh inactive, LANA-H2A inh 38, HDAC3 inh inactive and Runt-CBFb FRET inactive.
For Cc1cc(C)c2c(=O)n(CC(=O)Nc3cccc(F)c3)sc2n1 the results were CaV13 ICDI inh inactive, Runt-SMMHC FRET 65, RanGTP-Imp inh inactive, LANA-H2A inh inactive and Runt-CBFb FRET inactive.
For Cc1c(/C=C2\SC(=Nc3cccc(C(=O)O)c3)NC2=O)c2ccccc2n1C the results were CaV13 ICDI inh inactive, Runt-SMMHC FRET inactive, RanGTP-Imp inh inactive, LANA-H2A inh inactive, HDAC3 inh inactive and Runt-CBFb FRET inactive.
For CC#CC#Cc1cccc(=O)o1 the results were CaV13 ICDI inh inactive, Runt-SMMHC FRET inactive, RanGTP-Imp inh inactive, LANA-H2A inh inactive, HDAC3 inh inactive and Runt-CBFb FRET inactive.
`CC(=O)Nc1ccc(S(=O)(=O)NCCCCNS(=O)(=O)c2ccc(NC(C)=O)cc2)cc1` gave CaV13 ICDI inh inactive, RanGTP-Imp inh inactive, LANA-H2A inh inactive and HDAC3 inh inactive.
For CC(=O)Oc1ccc(C(=O)Nc2cc(C)on2)cc1 the results were CaV13 ICDI inh 56, RanGTP-Imp inh inactive, LANA-H2A inh inactive and HDAC3 inh inactive.
Fc1ccc(Nc2nc(NCc3ccco3)c3ccccc3n2)cc1 was read as CaV13 ICDI inh inactive, Runt-SMMHC FRET inactive, RanGTP-Imp inh inactive, LANA-H2A inh inactive, HDAC3 inh inactive and Runt-CBFb FRET inactive.
`CCC1CCC2(CC1)NC(=O)N(CC(=O)N1CCc3ccccc31)C2=O` (stereo not given) gave CaV13 ICDI inh inactive, LANA-H2A inh inactive and HDAC3 inh inactive.
`CC(Sc1nnc(COc2ccc([N+](=O)[O-])cc2)n1C)C(=O)O` (stereo not given) gave Runt-SMMHC FRET inactive, RanGTP-Imp inh inconclusive, LANA-H2A inh inactive, HDAC3 inh inactive and Runt-CBFb FRET inactive.
